Columns and labels:
[1] = tested on: mice; details: cited from earlier work
[2] = tested on: mice; experiment: iv Metrazol test; format: in vivo; details: ip, 25 mg/kg and 81 mg/kg
[3] = tested on: Na+ currents in rat embryonic cortical neurons; experiment: Whole-cell patch-clamp electrophysiology of Na+ currents in cortical neurons; format: cell-based; details: 20 μM
Method in brief: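 Cortical neurons from embryonic day 19 rat cortices were cultured 7–10 days in vitro. Whole-cell voltage clamp was run at room temperature in external solution containing 100 mM NaCl, TEA-Cl, CdCl2, NiCl2 and 4-AP (HEPES, pH 7.3), with 20 μM test compound or 0.1% DMSO control. Slow inactivation was read as the fraction of current available at −50 mV. V1/2 and k came from Boltzmann fits to individual recordings, averaged as mean ± SEM.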

[4] = tested on: Na+ currents in mouse CAD cells; experiment: Whole-cell patch-clamp electrophysiology of Na+ currents in CAD cells; format: cell-based
[5] = tested on: Na+ currents in mouse CAD cells; details: cited from earlier work
[6] = tested on: mice; experiment: Maximal electroshock seizure; format: in vivo; details: Mus musculus, ip, read-out: MES ED50
[7] = tested on: mice; details: ip; cited from earlier work
[8] = tested on: rat; details: oral; cited from earlier work

COC[C@@H](NC(C)=O)C(=O)NCc1ccccc1 [Compound 1, Lacosamide]
anticonvulsant activity in scMet model [1]: did not display anticonvulsant activity

Cl.NCc1ccc(-c2cccc(OC(F)(F)F)c2)cc1 [Compound 8, (3′-Trifluoromethoxybiphenyl-4-yl)methylammonium Chloride]
seizure threshold vs control group [2]: no statistical difference from the control group | effect on steady-state activation (V1/2 and k) [3]: unchanged | frequency (use)-dependent inhibition of Na+ currents [3]: did not exhibit | extent of slow inactivation (fraction of current available at −50 mV) ([3]; vehicle DMSO 0.41): 0.17 ± 0.03 | change in slope values of fast inactivation ([3]; vs control): no commensurate significant changes | hyperpolarizing shift of V1/2 of steady-state fast inactivation ([3]; vs control): ~15.7 mV | effect on Na+ channel steady-state activation [4]: did not affect | effect on slopes of fast inactivation [4]: not affected | frequency (use)-dependent inhibition of Na+ currents ([4]; 10 μM, 10 Hz): did not exhibit

NCc1ccc(OCc2cccc(F)c2)cc1 [Compound 22]
effect on fast inactivation [5]: affected fast inactivation | frequency (use)-dependent blockage of Na+ currents [5]: displayed frequency (use)-dependent blockage

Cl.NCc1ccc(-c2ccccc2)cc1 [Compound 2, (Biphenyl-4-yl)methylammonium Chloride]
ED50 [6]: 30 to 100 mg/kg

CCC1(c2ccccc2)C(=O)NC(=O)NC1=O [phenobarbital]
MES ED50 [7]: 22 [1.0] (15-23) mg/kg | MES ED50 [8]: 9.1 [5.0] (7.6-12) mg/kg

CCCC(CCC)C(=O)O [valproate]
MES ED50 [7]: 270 [0.25] (250-340) mg/kg | MES ED50 [8]: 490 [0.5] (350-730) mg/kg

— PMC3842382 (Journal of medicinal chemistry, 2013)
